Results gathered from unrelated publications.
Compare with care: the assays were run in different laboratories.

O=C(Nc1ccc2c(c1)B(O)OC2)c1cccc(OCc2ccccc2)c1 — Papp (PAMPA; 200 µM, 5 h, pH 7.4): 0.14 ×10⁻⁶ cm/s
CC[C@@H](C)[C@@H]1NC(=O)[C@@H](CC(C)C)NC(=O)CN(C)C(=O)[C@H]([C@H](C)CC)NC(=O)[C@@H](CC(C)C)NC(=O)CN(C)C1=O — Papp (PAMPA): 38 ×10⁻⁶ cm/s
O=C(Nc1ccc2c(c1)B(O)OC2)c1ccccc1OCc1ccccc1 — Papp (PAMPA; 200 µM, 5 h, pH 7.4): 1.2 ×10⁻⁶ cm/s
CN1CCN(C(c2ccc(Cl)cc2)c2ccc(Cl)cc2)CC1 — Papp (PAMPA): 1020 ×10⁻⁶ cm/s
Cc1nonc1Cn1nnc2c(N3CC[C@H](O)C3)nc(C(C)(C)C)nc21 — Papp (PAMPA): 2.2 ×10⁻⁶ cm/s
O=C(Nc1ccc2c(c1)B(O)OC2)c1cccc(OCc2c(Cl)cccc2Cl)c1 — Papp (PAMPA; 200 µM, 5 h, pH 7.4): 0.91 ×10⁻⁶ cm/s
CNC(=O)[C@@H](NC(=O)c1cc(OCC2(C)COC2)c(C2CC2)cn1)C(C)(C)C — Papp (PAMPA): 5.17 ×10⁻⁶ cm/s
COCCOCCOCCOc1c(OC)cc2cc(C(=O)N3C[C@@H](CCl)c4c3cc(O)c3[nH]c(C(=O)OC)cc43)[nH]c2c1OC — Papp (PAMPA; 1 µM, 5 h, pH 7.4): 4.2 ×10⁻⁶ cm/s
CC[C@@H](C)[C@@H]1NC(=O)[C@@H](Cc2ccc(Cl)cc2)NC(=O)CN(C)C(=O)[C@H]([C@H](C)CC)NC(=O)[C@@H](Cc2ccc(Cl)cc2)NC(=O)CN(C)C1=O — Papp (PAMPA): 33 ×10⁻⁶ cm/s
O=C(Nc1ccc2c(c1)B(O)OC2)c1ccc(OCc2ccc(Cl)cc2)cc1 — Papp (PAMPA; 200 µM, 5 h, pH 7.4): 4.4 ×10⁻⁶ cm/s
CC[C@H](C)[C@@H]1NC(=O)[C@H](CC(C)C)NC(=O)[C@@H](CC(C)C)NC(=O)[C@H]2CCCN2C(=O)[C@H](Cc2ccc(OC)cc2)NC(=O)[C@@H](CC(C)C)NC1=O — Papp (PAMPA; 10 µM, 7 h): 11.9 ×10⁻⁶ cm/s
COCCOCCOCCOCCOc1c(OC)cc2cc(C(=O)N3C[C@@H](CCl)c4c3cc(O)c3[nH]c(C(=O)OC)cc43)[nH]c2c1OC — Papp (PAMPA; 1 µM, 5 h, pH 7.4): 10 ×10⁻⁶ cm/s
COc1ccc(C[C@@H]2NC(=O)[C@@H](CC(C)C)NC(=O)[C@H](C)NC(=O)[C@H](CC(C)C)NC(=O)[C@@H](CC(C)C)NC(=O)[C@H]3CCCN3C2=O)cc1 — Papp (PAMPA; 10 µM, 7 h): 19 ×10⁻⁶ cm/s
CC(NC(C)(C)C)C(=O)c1cccc(Cl)c1 (stereo not drawn) — Papp (PAMPA-BBB; 1 µM, 18 h): 16 ×10⁻⁶ cm/s
CC(C)[C@H]1C(=O)N[C@@H](CCCN=C(N)N)C(=O)NCC(=O)N[C@@H](CC(=O)O)C(=O)N[C@H](Cc2ccccc2)C(=O)N1C — Papp (Caco-2): ~0.1 ×10⁻⁶ cm/s
